{
  "source": "paper PMC8923172",
  "about": "(Antimicrobial Agents and Chemotherapy, 2022)",
  "key": {"[1]": {"experiment": "Serum biochemistry of cynomolgus monkeys at the end of treatment", "assay_type": "in vivo", "settings": "median (IQR)", "method_in_brief": "(§1)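 GLP 10-day study in male and female cynomolgus monkeys (n = 3-5/sex/group) dosed once daily with 0 (placebo), 5, 10 or 15 mg/kg test compound by i.v. infusion over 60 ± 5 min. Hematology, serum chemistry and coagulation were taken at end of treatment and reported as median (IQR). Dose groups were compared by Kruskal-Wallis with Dunn's multiple comparison test.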"}, "[2]": {"experiment": "Coagulation in cynomolgus monkeys at the end of treatment", "assay_type": "in vivo", "settings": "median (IQR)", "method_in_brief": "as §1"}},
  "note": "Marks after values point to notes of the source that are not given here. Residues, ends and D or L forms follow the SMILES beside them.",
  "data": [
    {"compound": "CC[C@H](C)[C@@H]1NC(=O)[C@@H]2CSSC[C@H](NC(=O)[C@H](CCCNC(=N)N)NC(=O)[C@@H]3CSSC[C@H](NC1=O)C(=O)N[C@@H]([C@@H](C)O)C(=O)N[C@@H](CCCNC(=N)N)C(=O)NCC(=O)N[C@@H](Cc1ccccc1)C(=O)N3)C(=O)N[C@@H](CC(C)C)C(=O)N[C@H]1CSSC[C@H](NC(=O)[C@H](C(C)C)NC(=O)CNC(=O)[C@H](CCCNC(=N)N)NC(=O)[C@H](CCCNC(=N)N)NC1=O)C(=O)N[C@@H](CCCNC(=N)N)C(=O)N2", "note": "[RTD-1, Rhesus theta (θ) defensin-1] (HELM PEPTIDE1{G.F.C.R.C.L.C.R.R.G.V.C.R.C.I.C.T.R}$PEPTIDE1,PEPTIDE1,3:R3-16:R3|PEPTIDE1,PEPTIDE1,5:R3-14:R3|PEPTIDE1,PEPTIDE1,7:R3-12:R3|PEPTIDE1,PEPTIDE1,1:R1-18:R2$$$V2.0)", "values": [
      {"measurement": "Triglycerides", "setting": "[1]; female, 15 mg/kg/day", "result": "56.0 (11.0) mg/dL"},
      {"measurement": "Urea N", "setting": "[1]; female, 15 mg/kg/day", "result": "18.0 (1.0) mg/dL"},
      {"measurement": "A/G", "setting": "[1]; male, 5 mg/kg/day", "result": "1.8 (0.1)"},
      {"measurement": "ALP", "setting": "[1]; male, 5 mg/kg/day", "result": "802.0 (253.0) U/L"},
      {"measurement": "ALT", "setting": "[1]; male, 5 mg/kg/day", "result": "172.0 (125.0) U/L"},
      {"measurement": "AST", "setting": "[1]; male, 5 mg/kg/day", "result": "122.0 (190.0) U/L"},
      {"measurement": "Albumin", "setting": "[1]; male, 5 mg/kg/day", "result": "4.8 (0.2) g/dL"},
      {"measurement": "CK", "setting": "[1]; male, 5 mg/kg/day", "result": "888.0 (13,478.0) U/L"},
      {"measurement": "Calcium", "setting": "[1]; male, 5 mg/kg/day", "result": "9.8 (0.5) mg/dL"},
      {"measurement": "Chloride", "setting": "[1]; male, 5 mg/kg/day", "result": "110.0 (2.0) mmol/L"},
      {"measurement": "Cholesterol", "setting": "[1]; male, 5 mg/kg/day", "result": "110.0 (15.5) mg/dL"},
      {"measurement": "Creatinine", "setting": "[1]; male, 5 mg/kg/day", "result": "0.8 (0.2) mg/dL"},
      {"measurement": "GGT", "setting": "[1]; male, 5 mg/kg/day", "result": "137.0 (31.5) U/L"},
      {"measurement": "Globulin", "setting": "[1]; male, 5 mg/kg/day", "result": "2.7 (0.1) g/dL"},
      {"measurement": "Glucose", "setting": "[1]; male, 5 mg/kg/day", "result": "111.0 (26.5) mg/dL"},
      {"measurement": "Phos", "setting": "[1]; male, 5 mg/kg/day", "result": "5.5 (1.7) mg/dL"},
      {"measurement": "Potassium", "setting": "[1]; male, 5 mg/kg/day", "result": "6.0 (1.4) mmol/L"},
      {"measurement": "Sodium", "setting": "[1]; male, 5 mg/kg/day", "result": "147.0 (4.0) mmol/L"},
      {"measurement": "T-Bil", "setting": "[1]; male, 5 mg/kg/day", "result": "0.3 (0.1) mg/dL"},
      {"measurement": "TP", "setting": "[1]; male, 5 mg/kg/day", "result": "7.5 (0.2) g/dL"},
      {"measurement": "Triglycerides", "setting": "[1]; male, 5 mg/kg/day", "result": "46.0 (18.5) mg/dL"},
      {"measurement": "Urea N", "setting": "[1]; male, 5 mg/kg/day", "result": "15.0 (3.5) mg/dL"},
      {"measurement": "A/G", "setting": "[1]; male, 10 mg/kg/day", "result": "1.7 (0.2)"},
      {"measurement": "ALP", "setting": "[1]; male, 10 mg/kg/day", "result": "753.0 (3.5) U/L"},
      {"measurement": "ALT", "setting": "[1]; male, 10 mg/kg/day", "result": "105.0 (26.5) U/L"},
      {"measurement": "AST", "setting": "[1]; male, 10 mg/kg/day", "result": "105.0 (43.5) U/L"},
      {"measurement": "Albumin", "setting": "[1]; male, 10 mg/kg/day", "result": "4.7 (0.2) g/dL"},
      {"measurement": "CK", "setting": "[1]; male, 10 mg/kg/day", "result": "515.0 (2,756.5) U/L"},
      {"measurement": "Calcium", "setting": "[1]; male, 10 mg/kg/day", "result": "10.5 (0.4) mg/dL"},
      {"measurement": "Chloride", "setting": "[1]; male, 10 mg/kg/day", "result": "110.0 (1.5) mmol/L"},
      {"measurement": "Cholesterol", "setting": "[1]; male, 10 mg/kg/day", "result": "99.0 (16.5) mg/dL"},
      {"measurement": "Creatinine", "setting": "[1]; male, 10 mg/kg/day", "result": "0.6 (0.1) mg/dL"},
      {"measurement": "GGT", "setting": "[1]; male, 10 mg/kg/day", "result": "119.0 (32.5) U/L"},
      {"measurement": "Globulin", "setting": "[1]; male, 10 mg/kg/day", "result": "2.9 (0.4) g/dL"},
      {"measurement": "Glucose", "setting": "[1]; male, 10 mg/kg/day", "result": "71.0 (23.0) mg/dL"},
      {"measurement": "Phos", "setting": "[1]; male, 10 mg/kg/day", "result": "5.4 (0.8) mg/dL"},
      {"measurement": "Potassium", "setting": "[1]; male, 10 mg/kg/day", "result": "5.9 (0.9) mmol/L"},
      {"measurement": "Sodium", "setting": "[1]; male, 10 mg/kg/day", "result": "150.0 (3.0) mmol/L"},
      {"measurement": "T-Bil", "setting": "[1]; male, 10 mg/kg/day", "result": "0.3 (0.0) mg/dL"},
      {"measurement": "TP", "setting": "[1]; male, 10 mg/kg/day", "result": "7.5 (0.5) g/dL"},
      {"measurement": "Triglycerides", "setting": "[1]; male, 10 mg/kg/day", "result": "32.0 (6.0) mg/dL"},
      {"measurement": "Urea N", "setting": "[1]; male, 10 mg/kg/day", "result": "20.0 (3.5) mg/dL"},
      {"measurement": "A/G", "setting": "[1]; male, 15 mg/kg/day", "result": "1.6 (0.2)"},
      {"measurement": "ALP", "setting": "[1]; male, 15 mg/kg/day", "result": "957.0 (638.0) U/L"},
      {"measurement": "ALT", "setting": "[1]; male, 15 mg/kg/day", "result": "88.0 (17.0) U/L"},
      {"measurement": "AST", "setting": "[1]; male, 15 mg/kg/day", "result": "103.0 (40.0) U/L"},
      {"measurement": "Albumin", "setting": "[1]; male, 15 mg/kg/day", "result": "4.4 (0.2) g/dL"},
      {"measurement": "CK", "setting": "[1]; male, 15 mg/kg/day", "result": "518.0 (1,392.0) U/L"},
      {"measurement": "Calcium", "setting": "[1]; male, 15 mg/kg/day", "result": "10.1 (0.3) mg/dL"},
      {"measurement": "Chloride", "setting": "[1]; male, 15 mg/kg/day", "result": "112.0 (1.0) mmol/L"},
      {"measurement": "Cholesterol", "setting": "[1]; male, 15 mg/kg/day", "result": "105.0 (50.0) mg/dL"},
      {"measurement": "Creatinine", "setting": "[1]; male, 15 mg/kg/day", "result": "0.6 (0.1) mg/dL"},
      {"measurement": "GGT", "setting": "[1]; male, 15 mg/kg/day", "result": "101.0 (6.0) U/L"},
      {"measurement": "Globulin", "setting": "[1]; male, 15 mg/kg/day", "result": "2.9 (0.5) g/dL"},
      {"measurement": "Glucose", "setting": "[1]; male, 15 mg/kg/day", "result": "67.0 (5.0) mg/dL"},
      {"measurement": "Phos", "setting": "[1]; male, 15 mg/kg/day", "result": "5.2 (0.6) mg/dL"},
      {"measurement": "Potassium", "setting": "[1]; male, 15 mg/kg/day", "result": "5.8 (0.6) mmol/L"},
      {"measurement": "Sodium", "setting": "[1]; male, 15 mg/kg/day", "result": "149.0 (2.0) mmol/L"},
      {"measurement": "T-Bil", "setting": "[1]; male, 15 mg/kg/day", "result": "0.2 (0.2) mg/dL"},
      {"measurement": "TP", "setting": "[1]; male, 15 mg/kg/day", "result": "7.5 (0.8) g/dL"},
      {"measurement": "Triglycerides", "setting": "[1]; male, 15 mg/kg/day", "result": "78.0 (52.0) mg/dL"},
      {"measurement": "Urea N", "setting": "[1]; male, 15 mg/kg/day", "result": "15.0 (2.0) mg/dL"},
      {"measurement": "APTT", "setting": "[2]; female, 5 mg/kg", "result": "22.40 (2.05) s"},
      {"measurement": "Fibrinogen", "setting": "[2]; female, 5 mg/kg", "result": "238.00 (40.50) mg/dL"},
      {"measurement": "PT", "setting": "[2]; female, 5 mg/kg", "result": "12.20 (0.25) s"},
      {"measurement": "APTT", "setting": "[2]; female, 10 mg/kg", "result": "20.80 (0.55) s"},
      {"measurement": "Fibrinogen", "setting": "[2]; female, 10 mg/kg", "result": "294.00 (7.50) mg/dL"},
      {"measurement": "PT", "setting": "[2]; female, 10 mg/kg", "result": "11.80 (0.25) s"},
      {"measurement": "APTT", "setting": "[2]; female, 15 mg/kg", "result": "22.60 (0.90) s"},
      {"measurement": "Fibrinogen", "setting": "[2]; female, 15 mg/kg", "result": "300.00 (57.00)^d mg/dL"},
      {"measurement": "PT", "setting": "[2]; female, 15 mg/kg", "result": "12.30 (0.50) s"},
      {"measurement": "APTT", "setting": "[2]; male, 5 mg/kg", "result": "21.60 (0.80) s"},
      {"measurement": "Fibrinogen", "setting": "[2]; male, 5 mg/kg", "result": "306.00 (49.50) mg/dL"},
      {"measurement": "PT", "setting": "[2]; male, 5 mg/kg", "result": "12.00 (0.55) s"},
      {"measurement": "APTT", "setting": "[2]; male, 10 mg/kg", "result": "21.10 (0.45) s"},
      {"measurement": "Fibrinogen", "setting": "[2]; male, 10 mg/kg", "result": "285.00 (22.50) mg/dL"},
      {"measurement": "PT", "setting": "[2]; male, 10 mg/kg", "result": "12.00 (0.25) s"},
      {"measurement": "APTT", "setting": "[2]; male, 15 mg/kg", "result": "22.10 (1.65) s"},
      {"measurement": "Fibrinogen", "setting": "[2]; male, 15 mg/kg", "result": "336.00 (114.00) mg/dL"},
      {"measurement": "PT", "setting": "[2]; male, 15 mg/kg", "result": "12.25 (0.83) s"}
    ]}
  ]
}
